Tests used:
[1] = test system: FM3A; assay: Selectivity index as EC50 FM3A /EC50 Plasmodium falciparum; assay type: functional
[2] = test system: FM3A; assay: In vitro cytotoxicity in mouse mammary tumor FM3A cells; Nontoxic at a 1*10^-4 M concentration.; assay type: functional, cell-based
[3] = test system: Mus musculus; assay: In vivo antimalarial activity against Plasmodium berghei NK 65 in mice (Mus musculus) at 20 mg/kg/day; assay type: functional
Method in brief: (§1)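 Male ICR mice, 5 weeks old, 22-25 g, five per group. Infected iv (tail vein) with 1 × 10⁶ P. berghei NK 65 parasitized erythrocytes in 0.2 mL 0.9% NaCl. Compound in DMSO given ip once daily on days 0-3, first dose 2 h after inoculation. Controls were DMSO-dosed. Day-4 parasitemia counted on Giemsa tail-blood smears (1 × 10⁴ RBCs). Percent suppression relative to controls, mean of five mice.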

[4] = test system: Mus musculus; assay: In vivo antimalarial activity against Plasmodium berghei NK 65 in mice (Mus musculus) at 50 mg/kg/day; assay type: functional; method in brief: as §1
[5] = test system: Plasmodium falciparum; assay: Antiparasitic activity against Plasmodium falciparum FCR-3
[6] = test system: FM3A; assay: In vitro cytotoxicity in mouse mammary tumor FM3A cells; assay type: functional, cell-based
[7] = test system: Plasmodium falciparum; assay: In vitro antimalarial activity against chloroquine-sensitive Plasmodium falciparum FCR3; Not toxic at 100uM; assay type: functional, organism-based

O=C(CCC[C@H]1OO[C@H](CCCC(=O)c2ccc(F)cc2)OO1)c1ccc(F)cc1
Selectivity [1]: >169 | EC50 [2]: Not toxic | Growth inhibition [3]: 0% | Growth inhibition [4]: 30% | EC50 [5]: 510 nM

Fc1ccc(C2OOC3CCCC(c4ccccc4)(OO2)O3)cc1 (stereo not given)
Selectivity [1]: 6 | EC50 [6]: 17 µM | EC50 [5]: 2800 nM

Fc1ccc(C2OOC3CCCC(c4ccc(F)cc4)(OO2)O3)cc1 (stereo not given)
Selectivity [1]: 5 | EC50 [6]: 9 µM | EC50 [5]: 1900 nM

Fc1ccc(C23CCCC(OOC(C4CCCCC4)OO2)O3)cc1 (stereo not given)
Selectivity [1]: 17 | EC50 [6]: 2.5 µM | EC50 [5]: 150 nM

CCC(CC)C1OOC2CCCC(c3ccccc3)(OO1)O2 (stereo not given)
Selectivity [1]: 65 | EC50 [6]: 33 µM | Growth inhibition [3]: 15% | Growth inhibition [4]: 18% | EC50 [5]: 510 nM

CC(C)(C)C1OOC2CCCC(c3ccccc3)(OO1)O2 (stereo not given)
Selectivity [1]: 2 | EC50 [6]: 26 µM | EC50 [5]: 17000 nM

O=C(CCCC1OOC2CCCC(c3ccc(F)cc3)(OO1)O2)c1ccc(F)cc1 (stereo not given)
Selectivity [1]: >141 | EC50 [2]: Not toxic | Growth inhibition [3]: 0% | Growth inhibition [4]: 0% | EC50 [5]: 710 nM

COc1ccc(C(=O)CCC[C@H]2OO[C@H](CCCC(=O)c3ccc(OC)cc3)OO2)cc1
Selectivity [1]: >5 | EC50 [2]: Not toxic | EC50 [5]: 20000 nM

c1ccc(C23CCCC(OOC(C4CCCCC4)OO2)O3)cc1 (stereo not given)
Selectivity [1]: 48 | EC50 [6]: 10 µM | Growth inhibition [3]: 0% | Growth inhibition [4]: 15% | EC50 [5]: 210 nM

COc1ccc(C(=O)CCCC2OOC3CCCC(c4ccc(OC)cc4)(OO2)O3)cc1 (stereo not given)
Selectivity [1]: 19 | EC50 [6]: 18 µM | EC50 [5]: 930 nM

O=C(CCC[C@H]1OO[C@@H](CCCC(=O)c2ccccc2)OO1)c1ccccc1
Selectivity [1]: >8 | EC50 [2]: Not toxic | EC50 [5]: 12000 nM

FC(F)(F)c1ccccc1C1OOC(c2ccccc2C(F)(F)F)OO1 (stereo not given)
Selectivity [1]: 5 | EC50 [6]: 3 µM | EC50 [5]: 600 nM

Fc1ccc(C2OOC(c3ccc(F)cc3)OO2)cc1 (stereo not given)
Selectivity [1]: >200 | EC50 [2]: Not toxic | Growth inhibition [3]: 50% | Growth inhibition [4]: 90% | EC50 [5]: 500 nM

C1CCC([C@H]2OO[C@H](C3CCCCC3)OO2)CC1
Selectivity [1]: 55 | EC50 [6]: 11 µM | Growth inhibition [3]: 50% | Growth inhibition [4]: 96% | EC50 [5]: 200 nM

c1ccc(C[C@H]2OO[C@H](Cc3ccccc3)OO2)cc1
Selectivity [1]: >7 | EC50 [2]: Not toxic | EC50 [5]: 14000 nM

c1ccc([C@H]2OO[C@H](c3ccccc3)OO2)cc1
Selectivity [1]: >91 | EC50 [2]: Not toxic | Growth inhibition [3]: 6% | Growth inhibition [4]: 50% | EC50 [5]: 1100 nM

Fc1ccc(C23CCCC(OOC(c4ccccc4)OO2)O3)cc1 (stereo not given)
Selectivity [1]: 4 | EC50 [6]: 8.1 µM | EC50 [5]: 2900 nM

COc1ccc(C2OOC(c3ccc(OC)cc3)OO2)cc1 (stereo not given)
Selectivity [1]: >127 | EC50 [2]: Not toxic | EC50 [5]: 790 nM

CCCCCCC[C@H]1OO[C@H](CCCCCCC)OO1
Selectivity [1]: >67 | EC50 [2]: Not toxic | EC50 [5]: 1500 nM

O=C(CCCC1OOC2CCCC(c3ccccc3)(OO1)O2)c1ccccc1 (stereo not given)
Selectivity [1]: >77 | EC50 [2]: Not toxic | EC50 [5]: 1300 nM

O=C(CCC[C@H]1OO[C@H](CCCC(=O)c2ccccc2)OO1)c1ccccc1
Selectivity [1]: >250 | EC50 [2]: Not toxic | Growth inhibition [3]: 30% | Growth inhibition [4]: 40% | EC50 [5]: 400 nM

CCCCCCCC1OOC2CCCC(c3ccccc3)(OO1)O2 (stereo not given)
EC50 [6]: 12 µM | EC50 [5]: 1500 nM

c1ccc(C2OOC3CCCC(c4ccccc4)(OO2)O3)cc1 (stereo not given)
Selectivity [1]: 36 | EC50 [6]: 50 µM | EC50 [5]: 1400 nM

FC(F)(F)c1ccc(C2OOC(c3ccc(C(F)(F)F)cc3)OO2)cc1 (stereo not given)
EC50 [7]: Not toxic | EC50 [2]: Not toxic

C[C@@H]1CC[C@H]2[C@@H](C)C(=O)O[C@@H]3O[C@@]4(C)CC[C@@H]1[C@]32OO4 [ARTEMISININ]
EC50 [6]: 10 µM | Growth inhibition [3]: 93% | Growth inhibition [4]: 100% | EC50 [5]: 7.8 nM
